# According to ChEMBL document CHEMBL4699493, “Development of Bis-cyclic Imidazolidine-4-one Derivatives as Potent Antibacterial Agents” (J Med Chem, 2020):
# Assays:
# [1] = test system: Staphylococcus epidermidis; assay: Antibacterial activity against methicillin-resistant Staphylococcus epidermidis RP62A; format: functional
# Outline: (§1)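 Broth microdilution in TSB. Strains were grown 16 h, subcultured 6 h to log phase, then diluted to 10^6 CFU/mL by OD600. Compound came from a 5 mg/mL DMSO stock diluted in TSB and serially diluted, top final concentration 25 μg/mL. MIC was the lowest concentration giving complete growth inhibition. Done ≥3 times in duplicate.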
# Escherichia coli = assay: Antibacterial activity against Escherichia coli ATCC 25922; format: functional
# Outline: (§2)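 Broth microdilution in TSB. Stocks at 5 mg/mL in DMSO diluted with TSB to 100 μg/mL, then serially diluted; highest test concentration 25 μg/mL. Bacteria grown 16 h, subcultured 6 h to log phase, adjusted to 10^6 CFU/mL by OD600. MIC = lowest concentration giving complete growth inhibition. At least three repeats, each in duplicate.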
# [2] = Hemolytic activity against mouse RBC measured after 1 hr by microplate reader analysis; format: ADME, cell-based, Erythrocyte; conditions: mouse red blood cells (erythrocytes)
# Outline: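 Mouse red blood cells collected by centrifugation (500–700g, 10 min), washed three times in PBS, and diluted 20-fold in PBS. Mixed with 2-fold serial dilutions of compound (starting at 1 mg/mL in PBS) and incubated 1 h at 37 °C. After centrifugation, supernatant absorbance read at 540 nm. % hemolysis calculated relative to PBS (0%) and 2% Triton (100%). At least three repeats in duplicate.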
# Klebsiella pneumoniae = assay: Antibacterial activity against Klebsiella pneumoniae ATCC 13383; format: functional; outline: as §2
# Staphylococcus aureus [3] = assay: Antibacterial activity against methicillin-resistant Staphylococcus aureus ATCC 33591; format: functional; outline: as §1
# [4] = Selectivity ratio of HC50 for hemolytic activity against mouse RBC to MIC for methicillin-resistant Staphylococcus aureus; format: toxicity; conditions: mouse red blood cells (erythrocytes)
# Outline: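 Mouse RBCs were washed three times in PBS and diluted in 20 volumes of PBS. They were mixed with compound 2-fold serially diluted from 1 mg/mL in PBS, incubated 1 h at 37 °C, then centrifuged; supernatant read at A540. % hemolysis was calculated against PBS (0%) and 2% Triton (100%). Done ≥3 times in duplicate. HC50 was divided by the MRSA MIC.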
# Staphylococcus aureus [5] = assay: Antibacterial activity against methicillin-resistant Staphylococcus aureus ATCC 33591 assessed as ratio of MIC after and before 13 serial passages; format: functional
# Outline: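 Serial-passage resistance test. A first MIC was run by TSB broth microdilution. Bacteria from the well after the last clear well were resuspended to about 10^6 CFU/mL for the next MIC. This was repeated for 13 passages.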
SMILES,MIC [1] [µg/mL],MIC (Escherichia coli) [µg/mL],HC50 at 1 h [2] [µg/mL],MIC (Klebsiella pneumoniae) [µg/mL],MIC (Staphylococcus aureus [3]) [µg/mL],selectivity ratio [4],Ratio (Staphylococcus aureus [5])
NCCCC[C@@H](CN1CC(=O)N(c2ccc(N3CN(C[C@H](CCCCN)NC(=O)Cc4ccc5ccccc5c4)CC3=O)cc2)C1)NC(=O)Cc1ccc2ccccc2c1,> 25,> 25,> 250,> 25,> 25,–,–
CCCCCCCCCC(=O)N[C@@H](CCCCNC(=N)N)CN1CC(=O)N(c2ccc(N3CN(C[C@H](CCCCNC(=N)N)NC(=O)CCCCCCCCC)CC3=O)cc2)C1,5,> 25,125,5,1,125,–
CCCCCCCCCCCC(=O)N[C@@H](CCCCN)CN1CC(=O)N(c2ccc(N3CN(C[C@H](CCCCN)NC(=O)CCCCCCCCCCC)CC3=O)cc2)C1,2,> 25,> 250,> 25,1,> 250,–
NCCCC[C@@H](CN1CC(=O)N(c2ccc(N3CN(C[C@H](CCCCN)NC(=O)CC45C[C@H]6C[C@@H](C4)C[C@@H](C5)C6)CC3=O)cc2)C1)NC(=O)CC12C[C@H]3C[C@@H](C1)C[C@@H](C2)C3,> 25,> 25,> 250,> 25,> 25,–,–
CCCCCC(=O)N[C@@H](CCCCN)CN1CC(=O)N(c2ccc(N3CN(C[C@H](CCCCN)NC(=O)CCCCC)CC3=O)cc2)C1,> 25,> 25,> 250,> 25,> 25,–,–
CCCCCCCCCCCCCCCC(=O)N[C@@H](CCCCN)CN1CC(=O)N(c2ccc(N3CN(C[C@H](CCCCN)NC(=O)CCCCCCCCCCCCCCC)CC3=O)cc2)C1,> 25,> 25,> 250,> 25,> 25,–,–
CCCCCCCCCC(=O)N[C@@H](Cc1ccccc1)CN1CC(=O)N(c2ccc(N3CN(C[C@H](Cc4ccccc4)NC(=O)CCCCCCCCC)CC3=O)cc2)C1,> 25,> 25,> 250,> 25,> 25,–,–
CCCCCCCC(=O)N[C@@H](CCCCN)CN1CC(=O)N(c2ccc(N3CN(C[C@H](CCCCN)NC(=O)CCCCCCC)CC3=O)cc2)C1,> 25,> 25,> 250,> 25,> 25,–,–
NCCCC(=O)N[C@@H](Cc1ccccc1)CN1CC(=O)N(c2ccc(N3CN(C[C@H](Cc4ccccc4)NC(=O)CCCN)CC3=O)cc2)C1,> 25,> 25,> 250,> 25,> 25,–,–
CCCCCCCCCCCCCC(=O)N[C@@H](CCCCN)CN1CC(=O)N(c2ccc(N3CN(C[C@H](CCCCN)NC(=O)CCCCCCCCCCCCC)CC3=O)cc2)C1,> 25,> 25,> 250,> 25,> 25,–,–
N=C(N)NCCCC[C@@H](CN1CC(=O)N(c2ccc(N3CN(C[C@H](CCCCNC(=N)N)NC(=O)CC45C[C@H]6C[C@@H](C4)C[C@@H](C5)C6)CC3=O)cc2)C1)NC(=O)CC12C[C@H]3C[C@@H](C1)C[C@@H](C2)C3,2,> 25,250,> 25,1,250,–
CCCCCCCCCC(=O)N[C@@H](CCCCN)CNCC(=O)Nc1ccc(NC(=O)CNC[C@H](CCCCN)NC(=O)CCCCCCCCC)cc1,2,> 25,> 250,> 25,2,> 125,–
CCn1cc(C(=O)O)c(=O)c2cc(F)c(N3CCNCC3)cc21 [NORFLOXACIN],–,–,–,–,–,–,> 22
O=C(O)c1cn(C2CC2)c2cc(N3CCNCC3)c(F)cc2c1=O [CIPROFLOXACIN],0.15,0.07,–,0.3,0.15,–,–
